In ChEMBL document CHEMBL1143241, “Development of potent, allosteric dual Akt1 and Akt2 inhibitors with improved physical properties and cell activity” (Bioorg Med Chem Lett, 2008):
Values after ≈ are worked out from the molar mass of the structure shown.

Legend:
[1] = Solubility at pH 7.4 in 98% saline; assay type: physicochemical
[2] = target: T1, Serine/threonine-protein kinase Sgk1 (Homo sapiens, UniProt O00141); experiment: Inhibition of SGK
T1 sequence (O00141 whole entry): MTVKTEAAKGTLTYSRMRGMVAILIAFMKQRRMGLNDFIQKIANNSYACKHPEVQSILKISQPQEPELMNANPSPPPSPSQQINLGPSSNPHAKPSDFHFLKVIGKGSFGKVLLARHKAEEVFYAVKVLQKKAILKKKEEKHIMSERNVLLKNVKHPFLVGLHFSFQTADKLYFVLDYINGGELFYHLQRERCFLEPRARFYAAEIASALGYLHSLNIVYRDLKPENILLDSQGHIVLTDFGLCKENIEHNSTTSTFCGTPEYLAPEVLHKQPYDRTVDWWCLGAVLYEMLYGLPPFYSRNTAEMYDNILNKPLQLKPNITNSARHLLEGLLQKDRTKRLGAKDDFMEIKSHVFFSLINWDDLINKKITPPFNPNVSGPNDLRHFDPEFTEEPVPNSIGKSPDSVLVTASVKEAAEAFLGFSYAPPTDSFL
In short: (§1)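 In vitro enzyme inhibition assay following a previously reported protocol. Each IC50 is the average of at least three determinations.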

[3] = Inhibition of PKC; in short: as §1
[4] = target: T2, RAC-beta serine/threonine-protein kinase (Homo sapiens, UniProt P31751); experiment: Inhibition of Akt2; in short: as §1
T2 sequence (P31751 whole entry): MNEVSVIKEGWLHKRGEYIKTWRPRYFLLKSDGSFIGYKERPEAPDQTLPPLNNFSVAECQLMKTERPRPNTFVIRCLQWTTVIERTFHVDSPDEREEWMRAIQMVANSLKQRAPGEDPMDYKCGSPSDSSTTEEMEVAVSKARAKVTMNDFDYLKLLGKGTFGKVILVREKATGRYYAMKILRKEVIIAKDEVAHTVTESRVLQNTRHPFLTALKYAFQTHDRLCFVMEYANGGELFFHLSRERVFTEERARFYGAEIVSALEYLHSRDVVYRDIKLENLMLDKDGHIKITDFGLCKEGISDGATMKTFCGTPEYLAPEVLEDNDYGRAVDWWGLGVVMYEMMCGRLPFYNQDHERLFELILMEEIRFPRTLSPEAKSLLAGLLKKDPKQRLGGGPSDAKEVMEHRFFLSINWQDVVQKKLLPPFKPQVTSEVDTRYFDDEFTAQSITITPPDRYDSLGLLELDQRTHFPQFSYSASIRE

[5] = Inhibition of PKA; in short: as §1
[6] = target: T3, RAC-gamma serine/threonine-protein kinase (Homo sapiens, UniProt Q9Y243); experiment: Inhibition of Akt3
T3 sequence (Q9Y243 whole entry): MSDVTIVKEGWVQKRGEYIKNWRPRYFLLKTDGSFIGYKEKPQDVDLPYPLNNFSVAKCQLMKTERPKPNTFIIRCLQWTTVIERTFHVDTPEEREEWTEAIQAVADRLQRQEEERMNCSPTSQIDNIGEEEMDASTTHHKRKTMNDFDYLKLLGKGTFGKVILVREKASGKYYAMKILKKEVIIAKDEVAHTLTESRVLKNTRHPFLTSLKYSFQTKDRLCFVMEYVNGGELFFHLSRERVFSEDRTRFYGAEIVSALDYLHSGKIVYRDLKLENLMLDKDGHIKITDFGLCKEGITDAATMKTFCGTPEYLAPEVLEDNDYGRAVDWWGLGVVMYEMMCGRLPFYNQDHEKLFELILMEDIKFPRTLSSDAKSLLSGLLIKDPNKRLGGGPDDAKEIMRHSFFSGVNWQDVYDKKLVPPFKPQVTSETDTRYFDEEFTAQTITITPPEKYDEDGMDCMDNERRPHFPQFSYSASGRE

[7] = target: T2, RAC-beta serine/threonine-protein kinase; experiment: Inhibition of Akt2 by cell-based IPKA assay
[8] = target: T4, RAC-alpha serine/threonine-protein kinase (Homo sapiens, UniProt P31749); experiment: Inhibition of Akt1; in short: as §1
T4 sequence (P31749 whole entry): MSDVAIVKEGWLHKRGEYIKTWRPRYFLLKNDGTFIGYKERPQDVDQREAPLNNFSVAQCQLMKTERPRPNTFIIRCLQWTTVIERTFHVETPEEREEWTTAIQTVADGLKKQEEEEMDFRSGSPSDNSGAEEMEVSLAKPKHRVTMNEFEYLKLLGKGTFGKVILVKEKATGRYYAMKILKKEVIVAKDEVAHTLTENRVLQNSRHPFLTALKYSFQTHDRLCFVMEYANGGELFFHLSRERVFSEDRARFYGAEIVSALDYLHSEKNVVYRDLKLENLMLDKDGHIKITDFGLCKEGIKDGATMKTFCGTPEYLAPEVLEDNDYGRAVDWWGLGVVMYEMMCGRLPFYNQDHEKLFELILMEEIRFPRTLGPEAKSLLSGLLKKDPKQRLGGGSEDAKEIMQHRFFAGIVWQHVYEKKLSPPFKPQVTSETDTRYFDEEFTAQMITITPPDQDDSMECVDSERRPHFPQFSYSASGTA

[9] = target: T3, RAC-gamma serine/threonine-protein kinase; experiment: Inhibition of Akt3 by cell-based IPKA assay
[10] = target: T4, RAC-alpha serine/threonine-protein kinase; experiment: Inhibition of Akt1 by cell-based IPKA assay

For `O=C(O)c1ccc2nc(-c3ccccc3)c(-c3ccc(CN4CCC(n5c(=O)[nH]c6ccccc65)CC4)cc3)nc2c1`, the solubility [1] was 18 mg/mL (≈ 32.4 mM).
With `O=c1[nH]c2ccccc2n1C1CCN(Cc2ccc(-c3nc4ccc(-c5nnn[nH]5)cc4nc3-c3ccccc3)cc2)CC1` the solubility [1] was 18 mg/mL (≈ 31.1 mM).
`CCN(CC)CCNC(=O)c1ccc2nc(-c3ccccc3)c(-c3ccc(CN4CCC(n5c(=O)[nH]c6ccccc65)CC4)cc3)nc2c1` gave an IC50 [2] greater than 50 µM, an IC50 [3] greater than 50 µM and a solubility [1] of 18 mg/mL (≈ 27.5 mM). For the same molecule, the IC50 [4] was 0.212 µM, the IC50 [5] was greater than 50 µM and the IC50 [6] was 7.2 µM. For the same molecule, the IC50 [7] was 0.276 µM, the IC50 [8] was 0.138 µM and the IC50 [9] was greater than 10 µM. It also gave an IC50 [10] of 0.253 µM.
`CCN(CC)CCNC(=O)c1ccc2nc(-c3ccc(CN4CCC(n5c(=O)[nH]c6ccccc65)CC4)cc3)c(-c3ccccc3)nc2c1` showed an IC50 [2] greater than 50 µM, an IC50 [3] greater than 50 µM and a solubility [1] of 18 mg/mL (≈ 27.5 mM). It also gave an IC50 [4] of 0.359 µM, an IC50 [5] greater than 50 µM and an IC50 [6] of 7.4 µM. The IC50 [7] was 0.617 µM, the IC50 [8] was 0.458 µM and the IC50 [9] was 8 µM. The IC50 [10] was 0.368 µM.
For `O=C(O)c1ccc2nc(-c3ccc(CN4CCC(n5c(=O)[nH]c6ccccc65)CC4)cc3)c(-c3ccccc3)nc2c1`, the solubility [1] was 18 mg/mL (≈ 32.4 mM).
`O=c1[nH]c2ccccc2n1C1CCN(Cc2ccc(-c3nc4cc(-c5nnn[nH]5)ccc4nc3-c3ccccc3)cc2)CC1` gave a solubility [1] of 18 mg/mL (≈ 31.1 mM).
